In ChEMBL document CHEMBL2040816, “Design, synthesis, and structure-activity relationship studies of novel millepachine derivatives as potent antiproliferative agents” (Eur J Med Chem, 2012) one finds IC50 data, which are given here for 24 molecules.

Some results are limits rather than exact numbers.

Holding throughout (format): functional, cell-based
The test system of one test is HepG2. The experiment in a line: Antiproliferative activity against human HepG2 cells after 24 hrs by MTT assay. The following applies: HepG2, 24 h. The method, boiled down:
(§1)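 MTT assay. 1 × 10⁴ cells per well were plated and incubated 24 h before dye was added (20 µL of 5 mg/mL MTT in PBS per well), then incubated until a purple precipitate formed. Precipitate dissolved in 150 µL DMSO after medium removal, then absorbance read.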

For another test, the system named is K562. The experiment in a line: Antiproliferative activity against human K562 cells after 24 hrs by MTT assay. The following applies: K562, 24 h. The essentials: as §1
For the next test, the system named is SK-OV-3. Put plainly: Antiproliferative activity against human SKOV3 cells after 24 hrs by MTT assay. The following applies: SK-OV-3, 24 h. The method, boiled down:
as §1

The test system of the next test is HCT-116. The experiment in a line: Antiproliferative activity against human HCT116 cells after 24 hrs by MTT assay. The following applies: HCT-116, 24 h. The method, boiled down: as §1
The test system of a further test is HT-29. Put plainly: Antiproliferative activity against human HT-29 cells after 24 hrs by MTT assay. The following applies: HT-29, 24 h. The essentials: as §1
A further test has as its system SW-620. The experiment in a line: Antiproliferative activity against human SW620 cells after 24 hrs by MTT assay. Conditions: SW-620, 24 h. The method, boiled down: as §1

Consider `COc1ccc(C(=O)/C=C/c2ccc(Br)cc2)c2c1C=CC(C)(C)O2`, for which the IC50 with HepG2, with K562, with SK-OV-3, in the test with HCT-116, in the test on HT-29 and in the test with SW-620 was more than 10 µM throughout.
Regarding `COc1ccc(C(=O)/C=C/c2cccc(O)c2)c2c1C=CC(C)(C)O2`, the IC50 in the test with HepG2, in the test on K562, in the test with SK-OV-3, in the test on HCT-116, in the test with HT-29 and in the test with SW-620 was more than 10 µM each time.
Consider `COc1ccc(C(=O)/C=C/c2cccc3ccccc23)c2c1C=CC(C)(C)O2`, for which the IC50 in the test on HepG2, with K562, with SK-OV-3, in the test with HCT-116, in the test with HT-29 and in the test with SW-620 was more than 10 µM in each case.
As for `COc1ccc(C(=O)/C=C/c2cccc(C(F)(F)F)c2)c2c1C=CC(C)(C)O2`, the IC50 in the test with HepG2 is more than 10 µM; in the test on K562, 7.85 µM; in the test with SK-OV-3, 9.33 µM; in the test with HCT-116 it was 9.71 µM; in the test with HT-29, 9.05 µM; in the test on SW-620, 7.87 µM.
In the case of `CCOc1cc(/C=C/C(=O)c2ccc(OC)c3c2OC(C)(C)C=C3)ccc1O`, the IC50 with HepG2, in the test on K562, with SK-OV-3, with HCT-116, with HT-29 and with SW-620 was more than 10 µM in each case.
Regarding `COc1ccc(C(=O)/C=C/c2ccc3ccccc3n2)c2c1C=CC(C)(C)O2`, the half-maximal inhibitory concentration (IC50) in the test on HepG2 was 4.28 µM; in the test with K562, 3.02 µM; in the test on SK-OV-3, 2.35 µM; with HCT-116 it was 4.53 µM; in the test on HT-29, 3.79 µM; with SW-620, 2.25 µM.
As for `COc1ccc(C(=O)/C=C/c2ccco2)c2c1C=CC(C)(C)O2`, the IC50 in the test on HepG2, in the test with K562, in the test with SK-OV-3, in the test with HCT-116, in the test with HT-29 and in the test on SW-620 was more than 10 µM throughout.
For `COc1ccc(C(=O)/C=C/c2cccc(Cl)c2)c2c1C=CC(C)(C)O2`, the IC50 with HepG2, in the test on K562, in the test on SK-OV-3, with HCT-116, in the test with HT-29 and in the test with SW-620 was more than 10 µM throughout.
Regarding `COc1ccc(C(=O)/C=C/c2ccc(F)cc2)c2c1C=CC(C)(C)O2`, the half-maximal inhibitory concentration (IC50) in the test on HepG2, in the test with K562, in the test with SK-OV-3, in the test with HCT-116, with HT-29 and in the test with SW-620 was more than 10 µM throughout.
For the molecule `COc1ccc(C(=O)/C=C/c2ccc3ccccc3c2)c2c1C=CC(C)(C)O2`, the IC50 stood at 0.21 µM in the test with HepG2; 3.67 µM with K562; 7.65 µM with SK-OV-3; 5.82 µM in the test with HCT-116; 4.48 µM with HT-29; 2.14 µM in the test with SW-620.
As for `COc1ccc(C(=O)/C=C/c2ccc(N(C)C)cc2)c2c1C=CC(C)(C)O2`, the half-maximal inhibitory concentration (IC50) in the test with HepG2 came to 0.73 µM; with K562, 3.5 µM; in the test with SK-OV-3, 2.75 µM; with HCT-116 it was 1.92 µM; in the test on HT-29, 1.87 µM; in the test with SW-620, 0.57 µM.
With `COc1ccc(C(=O)/C=C/c2ccccn2)c2c1C=CC(C)(C)O2`, the 50% inhibitory concentration (IC50) in the test with HepG2 amounted to 5.76 µM; in the test with K562, 5.4 µM; with SK-OV-3, 8.39 µM; in the test on HCT-116, 6.63 µM; in the test with HT-29 it was 2.12 µM; with SW-620, 5 µM.
As to `COc1ccc(C(=O)/C=C/c2ccc(O)c(Br)c2)c2c1C=CC(C)(C)O2`, the IC50 in the test on HepG2, in the test on K562, in the test on SK-OV-3, in the test with HCT-116, in the test on HT-29 and in the test on SW-620 was more than 10 µM in each case.
In the case of `COc1ccc(C(=O)/C=C/c2ccc(OC)c(OC)c2OC)c2c1C=CC(C)(C)O2`, the IC50 with HepG2, with K562, in the test with SK-OV-3, with HCT-116, in the test with HT-29 and in the test with SW-620 was more than 10 µM in each case.
As to `COc1ccc(C(=O)/C=C/c2ccsc2)c2c1C=CC(C)(C)O2`, the IC50 in the test on HepG2, in the test with K562, in the test with SK-OV-3, in the test with HCT-116, in the test on HT-29 and in the test with SW-620 was more than 10 µM in each case.
Regarding `COc1ccc(C(=O)/C=C/c2ccc(O)cc2)c2c1C=CC(C)(C)O2`, the 50% inhibitory concentration (IC50) with HepG2, in the test on K562, in the test on SK-OV-3, in the test with HCT-116, in the test on HT-29 and in the test on SW-620 was more than 10 µM throughout.
For the molecule `COc1cc(/C=C/C(=O)c2ccc(OC)c3c2OC(C)(C)C=C3)cc(OC)c1O`, the IC50 in the test on HepG2, with K562, in the test on SK-OV-3, in the test on HCT-116, with HT-29 and in the test on SW-620 was more than 10 µM each time.
In the case of `COc1ccc(C(=O)/C=C/c2ccc(-n3ccnc3)cc2)c2c1C=CC(C)(C)O2`, the 50% inhibitory concentration (IC50) in the test on HepG2 was more than 10 µM; in the test with K562, more than 10 µM; with SK-OV-3, 7.2 µM; with HCT-116, more than 10 µM; in the test on HT-29, more than 6.6 µM; in the test with SW-620, more than 10 µM.
As to `COc1cc(OC)c(OC)cc1/C=C/C(=O)c1ccc(OC)c2c1OC(C)(C)C=C2`, the concentration for half-maximal inhibition (IC50) in the test with HepG2, in the test with K562, in the test on SK-OV-3, with HCT-116, with HT-29 and in the test on SW-620 was more than 10 µM in each case.
As for `COc1ccc(C(=O)/C=C/c2ccc(N3CCCC3)cc2)c2c1C=CC(C)(C)O2`, the concentration for half-maximal inhibition (IC50) in the test on HepG2 was found to be 4.74 µM; with K562 it was 6.18 µM; in the test on SK-OV-3, 7.37 µM; with HCT-116, 8.59 µM; in the test with HT-29, 8.36 µM; with SW-620, 7.15 µM.
`COc1ccc(/C=C/C(=O)c2ccc(OC)c3c2OC(C)(C)C=C3)cn1`: the IC50 with HepG2, with K562, with SK-OV-3, with HCT-116, in the test with HT-29 and in the test on SW-620 was more than 10 µM throughout.
Consider `COc1ccc(C(=O)/C=C/c2cc(Cl)ccc2O)c2c1C=CC(C)(C)O2`, for which the half-inhibitory concentration (IC50) with HepG2 is 6.64 µM; in the test on K562 it was 5.51 µM; in the test with SK-OV-3, 6.27 µM; with HCT-116, 5.24 µM; with HT-29, 4.97 µM; with SW-620 it was 4.23 µM.
On to `COc1ccc(C(=O)/C=C/c2ccc([N+](=O)[O-])cc2)c2c1C=CC(C)(C)O2`, for which the IC50 in the test on HepG2 was determined as 2.61 µM; in the test on K562, 7.77 µM; in the test on SK-OV-3, 3.42 µM; in the test on HCT-116, 8.88 µM; in the test with HT-29, 3.73 µM; in the test with SW-620, 3.52 µM.
`COc1ccc(C(=O)/C=C/c2ccccc2)c2c1C=CC(C)(C)O2`: the 50% inhibitory concentration (IC50) in the test on HepG2, in the test with K562, in the test on SK-OV-3, in the test with HCT-116, in the test on HT-29 and in the test on SW-620 was more than 10 µM each time.
